# Results from ChEMBL document CHEMBL1154039, “Synthesis and biological evaluation of 1,2,4-trisubstituted imidazoles and 1,3,5-trisubstituted pyrazoles as inhibitors of transforming growth factor beta type 1 receptor (ALK5)” (Bioorg Med Chem Lett, 2009).
# The source made the active and inactive calls. The rule behind the calls is not given here.
# What was measured:
# Homo sapiens = species: Homo sapiens; experiment: (§1) Cytotoxicity against human embryo lung […] cells at 30 uM by MTT assay; assay type: functional
# Outline: (§2)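 HLF cells were seeded at about 3000 per well and grown 24 h before treatment. The number of viable cells at treatment (t = 0) was measured to correct for differences in starting cell number. At the read times, MTT tetrazolium salt and phenazine methosulfate were added directly to the medium for 2–3 h.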
# [1] = biological target: T1, Activin receptor type-1C (Homo sapiens) (UniProt Q8NER5); experiment: Inhibition of ALK7 expressed in baculovirus/Sf9 cells assessed as inhibition of receptor autophosphorylation at 1 uM after 3 hrs
# T1 sequence (whole entry): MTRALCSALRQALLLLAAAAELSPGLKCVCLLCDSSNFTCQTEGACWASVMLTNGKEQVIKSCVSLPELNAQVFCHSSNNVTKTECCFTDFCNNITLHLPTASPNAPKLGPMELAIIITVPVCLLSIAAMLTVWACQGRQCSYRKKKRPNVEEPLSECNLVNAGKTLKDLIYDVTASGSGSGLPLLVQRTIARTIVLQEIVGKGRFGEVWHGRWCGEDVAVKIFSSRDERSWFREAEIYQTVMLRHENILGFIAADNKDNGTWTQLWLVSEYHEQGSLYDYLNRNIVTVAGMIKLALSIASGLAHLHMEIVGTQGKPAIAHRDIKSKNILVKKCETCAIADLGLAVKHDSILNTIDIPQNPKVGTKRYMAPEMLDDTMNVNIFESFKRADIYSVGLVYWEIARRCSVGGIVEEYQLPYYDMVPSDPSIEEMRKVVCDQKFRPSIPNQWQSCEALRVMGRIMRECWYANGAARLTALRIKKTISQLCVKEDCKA
# Outline: (§3)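 Kinase carried a C-terminal 6-His tag and was purified on a Ni2+ affinity column. The purified kinase was preincubated with compound for 30 min at 37 °C. The reaction was started with 10–8 mol/L ATP plus Smad3 substrate and run 3 h at 30 °C. Autophosphorylation was quantified from ATP consumed, using a luminescent ATP detection assay.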
# [2] = as §1; assay type: functional; outline: as §2
# [3] = biological target: T2, Activin receptor type-1B (Homo sapiens) (UniProt P36896); experiment: Inhibition of ALK4 expressed in baculovirus/Sf9 cells assessed as inhibition of receptor autophosphorylation at 0.1 uM after 3 hrs; outline: as §3
# T2 sequence (whole entry): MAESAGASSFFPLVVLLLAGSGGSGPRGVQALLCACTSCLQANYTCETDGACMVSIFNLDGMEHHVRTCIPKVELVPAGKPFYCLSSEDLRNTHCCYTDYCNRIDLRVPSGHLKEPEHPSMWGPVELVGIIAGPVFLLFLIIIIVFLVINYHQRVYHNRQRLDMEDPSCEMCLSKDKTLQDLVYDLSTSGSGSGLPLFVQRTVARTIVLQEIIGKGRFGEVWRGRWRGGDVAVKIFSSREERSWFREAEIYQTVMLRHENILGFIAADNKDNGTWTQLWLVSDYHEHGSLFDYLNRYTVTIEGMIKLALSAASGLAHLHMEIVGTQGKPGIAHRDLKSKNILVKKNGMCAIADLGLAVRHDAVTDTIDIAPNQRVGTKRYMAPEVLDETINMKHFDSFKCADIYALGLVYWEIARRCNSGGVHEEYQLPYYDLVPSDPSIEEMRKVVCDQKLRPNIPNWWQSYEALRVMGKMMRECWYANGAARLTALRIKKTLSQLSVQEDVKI
# [4] = biological target: T2, Activin receptor type-1B (Homo sapiens); experiment: Inhibition of ALK4 expressed in baculovirus/Sf9 cells assessed as inhibition of receptor autophosphorylation at 1 uM after 3 hrs; outline: as §3
# [5] = biological target: T1, Activin receptor type-1C (Homo sapiens); experiment: Inhibition of ALK7 expressed in baculovirus/Sf9 cells assessed as inhibition of receptor autophosphorylation at 0.1 uM after 3 hrs; outline: as §3
# [6] = Selectivity for ALK4 over ALK5
# Outline: (§4)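 Purified C-terminally 6-His-tagged ALK4, ALK5 and ALK7, each run in a separate autophosphorylation assay. Each enzyme was preincubated with a range of compound concentrations for 30 min at 37 °C. Reactions were started with 10–8 mol/L ATP plus Smad3 and run 3 h at 30 °C. Phosphorylation was quantified as ATP consumed, using a luminescent ATP assay. Selectivity was obtained by comparing activity across the kinases.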
# [7] = Selectivity for ALK4 over ALK7; outline: as §4
# [8] = Selectivity for ALK5 over ALK4; outline: as §4
# [9] = Selectivity for ALK5 over ALK7; outline: as §4
SMILES,Activity (Homo sapiens),inhibition [1],Activity [2],inhibition [3],inhibition [4],inhibition [5],also measured
COc1ccc(-c2cc(-c3ccc(C#N)cc3)nn2-c2ccccc2F)cc1OC,inactive,,,,,,
Cc1cccc(-c2nc(C(C)(C)C)cn2-c2ccc3c(c2)OCCO3)n1,inactive,,,,,,
Cc1cccc(-c2nc(-c3ccc(C(N)=O)cc3)cn2-c2ccc3c(c2)OCCO3)n1,,25%,0.7%,28.5%,49.3%,13.4%,
Cc1cccc(-c2nc(C(C)(C)C)cn2-c2ccc(F)cc2)n1,,,59%,,,,
NC(=O)c1ccc(-c2cc(-c3ccc4c(c3)OCO4)n(-c3nccs3)n2)cc1,inactive,,,,,,
COc1ccc(-c2cc(-c3ccc(C#N)cc3)nn2-c2ccccn2)cc1OC,inactive,,,,,,
NC(=O)c1ccc(-c2cn(-c3ccc4c(c3)OCO4)c(-c3ccccc3F)n2)cc1,inactive,,,,,,
COc1ccc(-n2cc(-c3ccc(C#N)cc3)nc2-c2cccc(C)n2)cc1F,,,57%,,,,
Cc1cccc(-c2nc(C(C)(C)C)cn2-c2ccc3c(c2)OCO3)n1,,,7.3%,,,,
NC(=O)c1ccc(-c2cn(-c3ccc4c(c3)OCO4)c(-c3ccccn3)n2)cc1,,54.8%,21.6%,65.6%,73.7%,24.5%,
NC(=O)c1ccc(-c2cc(-c3ccc4c(c3)OCO4)n(-c3ccccc3)n2)cc1,inactive,,,,,,
NC(=O)c1ccc(-c2cc(-c3ccc(F)cc3)n(-c3ccccc3F)n2)cc1,,,19.54%,,,,
NC(=O)c1ccc(-c2cc(-c3ccccn3)n(-c3ccc4c(c3)OCO4)n2)cc1,inactive,,,,,,
NC(=O)c1ccc(-c2cc(-c3ccc4c(c3)OCO4)n(-c3ccccc3C(F)(F)F)n2)cc1,inactive,,,,,,
COc1ccc(-n2cc(C(C)(C)C)nc2-c2cccc(C)n2)cc1F,,,22.1%,,,,
N#Cc1ccc(-c2cc(-c3ccc4c(c3)OCO4)n(-c3ccccn3)n2)cc1,inactive,,,,,,
Cc1cccc(-n2nc(-c3ccc(C#N)cc3)cc2-c2ccc3c(c2)OCO3)n1,,73.4%,15.4%,53.6%,77.7%,31.4%,
Cc1cccc(-c2nc(-c3ccc(C#N)cc3)cn2-c2ccc3c(c2)OCO3)n1,,44.6%,4%,45.5%,76.9%,33.9%,
COc1ccc(-c2cc(-c3ccc(C(N)=O)cc3)nn2-c2ccccc2F)cc1OC,,65.8%,19.4%,32.1%,70.4%,5.3%,
NC(=O)c1ccc(-c2nc(-c3ccccn3)c(-c3ccc4c(c3)OCO4)[nH]2)cc1 [SB-431542],,,55%,,,,
COc1ccccc1-n1nc(-c2ccc(C(N)=O)cc2)cc1-c1ccc2c(c1)OCO2,inactive,,,,,,

SMILES,Activity (Homo sapiens),inhibition [1],Activity [2],inhibition [3],inhibition [4],inhibition [5],also measured
NC(=O)c1ccc(-c2cc(-c3ccc(F)cc3)n(-c3ccccn3)n2)cc1,,,23.7%,,,,
NC(=O)c1ccc(-c2cc(-c3ccc(O)c(O)c3)n(-c3ccccc3O)n2)cc1,,56.5%,48.9%,73.8%,93.7%,34.8%,Selectivity ratio [6]: > 10; Selectivity ratio [7]: > 10
COc1ccc(-n2cc(-c3ccc(C(N)=O)cc3)nc2-c2cccc(C)n2)cc1F,,,9.1%,,,,
NC(=O)c1ccc(-c2cc(-c3ccc4c(c3)OCO4)n(-c3ccccc3F)n2)cc1,inactive,39.1%,,15.5%,50.7%,22.7%,
Cc1cccc(-c2nc(-c3ccc(C#N)cc3)cn2-c2ccc(F)cc2)n1,,,20.2%,,,,
Cc1cccc(-c2nc(-c3ccc(C(N)=O)cc3)cn2-c2ccc(F)cc2)n1,,35.1%,19.1%,25%,34.5%,16.2%,
Cc1cccc(-n2nc(-c3ccc(C(N)=O)cc3)cc2-c2ccc3c(c2)OCO3)n1,,64%,5.6%,39.4%,66.8%,4.2%,Selectivity ratio [8]: 10; Selectivity ratio [9]: 10
Cc1cccc(-c2nc(-c3ccc(C(N)=O)cc3)cn2-c2ccc3c(c2)OCO3)n1,,41.3%,14.9%,15.6%,29.8%,4.5%,
O=C(O)c1ccc(-c2cc(-c3ccc4c(c3)OCO4)n(-c3ccccc3F)n2)cc1,,,5.4%,,,,
N#Cc1ccc(-c2cn(-c3ccc4c(c3)OCO4)c(-c3ccccc3F)n2)cc1,,63.6%,12.3%,13.3%,36.6%,30.5%,
COc1ccc(-c2cc(-c3ccc(C(N)=O)cc3)nn2-c2ccccn2)cc1OC,,,5.3%,,,,
COc1ccccc1-n1nc(-c2ccc(C(N)=O)cc2)cc1-c1ccc(F)cc1,inactive,,,,,,
N#Cc1ccc(-c2cc(-c3ccc4c(c3)OCO4)n(-c3ccccc3F)n2)cc1,inactive,,,,,,
OCc1ccc(-c2cc(-c3ccc4c(c3)OCO4)n(-c3ccccc3F)n2)cc1,inactive,,,,,,
NC(=O)c1ccc(-c2cc(-c3ccccc3F)n(-c3ccc4c(c3)OCO4)n2)cc1,,57.4%,0.52%,3.2%,41.9%,50.9%,
Cc1cccc(-c2nc(-c3ccc(C#N)cc3)cn2-c2ccc3c(c2)OCCO3)n1,,,28%,,,,
NC(=O)c1ccc(-c2cc(-c3ccc4c(c3)OCO4)n(-c3ccccn3)n2)cc1,,57.3%,26.7%,70%,74.7%,35.5%,
N#Cc1ccc(-c2cc(-c3ccccc3F)n(-c3ccc4c(c3)OCO4)n2)cc1,,,57.5%,,,,
NC(=O)c1ccc(-c2cn(-c3ccc4c(c3)OCCO4)c(-c3ccccn3)n2)cc1,,,21%,,,,
NC(=O)c1ccc(-c2cc(-c3ccc(F)cc3)n(-c3ccccc3O)n2)cc1,inactive,,,,,,
